Reference: ChEMBL document CHEMBL4680134, “Structural optimization of natural product nordihydroguaretic acid to discover novel analogues as AcrB inhibitors” (Eur J Med Chem, 2020)

Assays:
[1] = target: T1, Multidrug efflux pump subunit AcrB (Escherichia coli (strain K12)) (UniProt P31224); assay: Inhibition of AcrB in Escherichia coli BW25113 assessed as potentiation of chloramphenicol induced antibacterial activity by measuring chloramphenicol MIC at 32 ug/ml measured after 18 hrs by checkerboard titration method (reference value: 8 ug/ml); conditions: dose 32.0 µg/ml
T1 sequence (whole entry): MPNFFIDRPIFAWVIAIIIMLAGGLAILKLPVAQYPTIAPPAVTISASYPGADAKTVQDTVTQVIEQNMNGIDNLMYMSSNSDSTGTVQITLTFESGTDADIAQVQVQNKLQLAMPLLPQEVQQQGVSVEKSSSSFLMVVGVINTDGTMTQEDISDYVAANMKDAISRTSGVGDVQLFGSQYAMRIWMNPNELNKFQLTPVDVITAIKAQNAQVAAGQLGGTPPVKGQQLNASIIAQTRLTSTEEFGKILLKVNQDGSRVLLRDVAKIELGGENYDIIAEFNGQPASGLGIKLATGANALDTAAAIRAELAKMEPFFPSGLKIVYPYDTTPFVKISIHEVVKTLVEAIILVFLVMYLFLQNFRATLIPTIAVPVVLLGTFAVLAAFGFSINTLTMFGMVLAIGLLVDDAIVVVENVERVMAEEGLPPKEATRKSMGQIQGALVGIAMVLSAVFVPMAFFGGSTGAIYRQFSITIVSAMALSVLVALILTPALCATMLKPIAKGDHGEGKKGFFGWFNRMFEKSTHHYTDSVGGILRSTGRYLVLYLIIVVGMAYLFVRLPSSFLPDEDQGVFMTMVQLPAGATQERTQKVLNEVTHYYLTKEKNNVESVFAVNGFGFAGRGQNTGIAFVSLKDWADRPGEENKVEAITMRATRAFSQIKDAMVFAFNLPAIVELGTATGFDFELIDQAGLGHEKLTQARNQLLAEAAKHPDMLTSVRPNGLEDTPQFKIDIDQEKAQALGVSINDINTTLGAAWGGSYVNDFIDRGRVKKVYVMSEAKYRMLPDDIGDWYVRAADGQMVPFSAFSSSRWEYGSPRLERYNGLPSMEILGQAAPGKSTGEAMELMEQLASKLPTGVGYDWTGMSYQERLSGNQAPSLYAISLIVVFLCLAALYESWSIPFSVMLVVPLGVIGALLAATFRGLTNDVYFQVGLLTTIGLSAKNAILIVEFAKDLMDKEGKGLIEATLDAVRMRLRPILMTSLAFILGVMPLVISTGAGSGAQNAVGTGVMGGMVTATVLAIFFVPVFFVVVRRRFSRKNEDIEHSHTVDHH

[2] = target: T1, Multidrug efflux pump subunit AcrB (Escherichia coli (strain K12)); assay: Inhibition of AcrB in Escherichia coli BW25113 assessed as potentiation of rifampicin induced antibacterial activity by measuring rifampicin MIC at 32 ug/ml measured after 18 hrs by checkerboard titration method (reference value: 16 ug/ml); conditions: dose 32.0 µg/ml
[3] = target: T1, Multidrug efflux pump subunit AcrB (Escherichia coli (strain K12)); assay: Inhibition of AcrB in Escherichia coli BW25113 assessed as potentiation of erythromycin induced antibacterial activity by measuring erythromycin MIC at 16 ug/ml measured after 18 hrs by checkerboard titration method (reference value: 64 ug/ml); conditions: dose 16.0 µg/ml
[4] = target: T1, Multidrug efflux pump subunit AcrB (Escherichia coli (strain K12)); assay: Inhibition of AcrB in Escherichia coli BW25113 assessed as potentiation of erythromycin induced antibacterial activity by measuring erythromycin MIC at 64 ug/ml measured after 18 hrs by checkerboard titration method (reference value: 64 ug/ml); conditions: dose 64.0 µg/ml
[5] = target: T1, Multidrug efflux pump subunit AcrB (Escherichia coli (strain K12)); assay: Inhibition of AcrB in Escherichia coli BW25113 assessed as potentiation of erythromycin induced antibacterial activity by measuring erythromycin MIC at 32 ug/ml measured after 18 hrs by checkerboard titration method (reference value: 64 ug/ml); conditions: dose 32.0 µg/ml
[6] = target: T1, Multidrug efflux pump subunit AcrB (Escherichia coli (strain K12)); assay: Inhibition of AcrB in Escherichia coli BW25113 assessed as potentiation of levofloxacin induced antibacterial activity by measuring levofloxacin MIC at 128 ug/ml measured after 18 hrs by checkerboard titration method (reference value: 0.06 ug/ml); conditions: dose 128.0 µg/ml
[7] = target: T1, Multidrug efflux pump subunit AcrB (Escherichia coli (strain K12)); assay: Inhibition of AcrB in Escherichia coli BW25113 assessed as potentiation of tetraphenylphosphonium induced antibacterial activity by measuring tetraphenylphosphonium MIC at 128 ug/ml measured after 18 hrs by checkerboard titration method (reference value: 1024 ug/ml); conditions: dose 128.0 µg/ml
[8] = target: T1, Multidrug efflux pump subunit AcrB (Escherichia coli (strain K12)); assay: Inhibition of AcrB in Escherichia coli BW25113 assessed as potentiation of rifampicin induced antibacterial activity by measuring rifampicin MIC at 64 ug/ml measured after 18 hrs by checkerboard titration method (reference value: 16 ug/ml); conditions: dose 64.0 µg/ml
[9] = target: T1, Multidrug efflux pump subunit AcrB (Escherichia coli (strain K12)); assay: Inhibition of AcrB in Escherichia coli BW25113 assessed as potentiation of levofloxacin induced antibacterial activity by measuring levofloxacin MIC at 64 ug/ml measured after 18 hrs by checkerboard titration method (reference value: 0.06 ug/ml); conditions: dose 64.0 µg/ml
[10] = Growth inhibition of Escherichia coli harboring AcrB deletion mutant at 64 ug/ml after 18 hrs by broth microdilution assay; conditions: dose 64 µg/ml
How it was run: (§1)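 MIC determined by 96-well broth microdilution in E. coli BW25113 expressing AcrB ((+)AcrB) and an isogenic acrB-deleted strain ((-)AcrB). Used to set the compound concentrations for synergy testing that produce no direct antibacterial effect.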

[11] = target: T1, Multidrug efflux pump subunit AcrB (Escherichia coli (strain K12)); assay: Inhibition of AcrB in Escherichia coli BW25113 assessed as potentiation of chloramphenicol induced antibacterial activity by measuring chloramphenicol MIC at 64 ug/ml measured after 18 hrs by checkerboard titration method (reference value: 8 ug/ml); conditions: dose 64.0 µg/ml
[12] = target: T1, Multidrug efflux pump subunit AcrB (Escherichia coli (strain K12)); assay: Inhibition of AcrB in Escherichia coli BW25113 assessed as potentiation of rifampicin induced antibacterial activity by measuring rifampicin MIC at 128 ug/ml measured after 18 hrs by checkerboard titration method (reference value: 16 ug/ml); conditions: dose 128.0 µg/ml
[13] = target: T1, Multidrug efflux pump subunit AcrB (Escherichia coli (strain K12)); assay: Inhibition of AcrB in Escherichia coli BW25113 assessed as potentiation of tetraphenylphosphonium induced antibacterial activity by measuring tetraphenylphosphonium MIC at 32 ug/ml measured after 18 hrs by checkerboard titration method (reference value: 1024 ug/ml); conditions: dose 32.0 µg/ml
[14] = target: T1, Multidrug efflux pump subunit AcrB (Escherichia coli (strain K12)); assay: Inhibition of AcrB in Escherichia coli BW25113 assessed as potentiation of tetraphenylphosphonium induced antibacterial activity by measuring tetraphenylphosphonium MIC at 64 ug/ml measured after 18 hrs by checkerboard titration method (reference value: 1024 ug/ml); conditions: dose 64.0 µg/ml
[15] = Growth inhibition of Escherichia coli BW25113 expressing AcrB at 512 ug/ml after 18 hrs by broth microdilution assay; conditions: dose 512 µg/ml; how it was run: as §1
[16] = target: T1, Multidrug efflux pump subunit AcrB (Escherichia coli (strain K12)); assay: Inhibition of AcrB in Escherichia coli BW25113 assessed as potentiation of levofloxacin induced antibacterial activity by measuring levofloxacin MIC at 32 ug/ml measured after 18 hrs by checkerboard titration method (reference value: 0.06 ug/ml); conditions: dose 32.0 µg/ml
[17] = target: T1, Multidrug efflux pump subunit AcrB (Escherichia coli (strain K12)); assay: Inhibition of AcrB in Escherichia coli BW25113 assessed as potentiation of chloramphenicol induced antibacterial activity by measuring chloramphenicol MIC at 128 ug/ml measured after 18 hrs by checkerboard titration method (reference value: 8 ug/ml); conditions: dose 128.0 µg/ml

| SMILES | MIC [1] [µg/mL] | MIC [2] [µg/mL] | MIC [3] [µg/mL] | MIC [4] [µg/mL] | MIC [5] [µg/mL] | MIC [6] [µg/mL] | MIC [7] [µg/mL] | MIC [8] [µg/mL] | MIC [9] [µg/mL] | growth inhibition (GI) [10] | MIC [11] [µg/mL] | MIC [12] [µg/mL] | MIC [13] [µg/mL] | MIC [14] [µg/mL] | growth inhibition (GI) [15] | MIC [16] [µg/mL] | MIC [17] [µg/mL] |
| --- | --- | --- | --- | --- | --- | --- | --- | --- | --- | --- | --- | --- | --- | --- | --- | --- | --- |
| Nc1ccccc1C(=O)NCCc1ccc(O)c(O)c1 | 8 | 16 | 64 | 64 | 64 | 0.06 | 512 | 16 | 0.06 | Non-Toxic | 4 | 16 | 1020 | 1020 | Non-Toxic | 0.06 | 4 |
| O=C(NCCc1ccc(O)c(O)c1)c1ccccc1O | 8 | 16 | 64 | 64 | 64 | 0.03 | 512 | 16 | 0.03 | Non-Toxic | 8 | 16 | 1020 | 512 | Non-Toxic | 0.03 | 4 |
| O=C(NCCc1ccc(O)c(O)c1)c1cc(O)c(O)c(O)c1 | 4 | 16 | 32 | 16 | 32 | 0.03 | 256 | 16 | 0.03 | Non-Toxic | 4 | 16 | 512 | 512 | Non-Toxic | 0.03 | 2 |
| Oc1ccc(CCCCc2ccc(Cl)cc2)cc1O | 16 | 16 | 64 | 64 | 64 | 0.06 | 512 | 16 | 0.06 | Non-Toxic | 16 | 16 | 1020 | 512 | Non-Toxic | 0.06 | 16 |
| O=C(NCCc1ccc(O)c(O)c1)c1ccc(Br)cc1 | 8 | 16 | 64 | 64 | 64 | 0.06 | 1020 | 16 | 0.06 | Non-Toxic | 8 | 16 | 1020 | 1020 | Non-Toxic | 0.06 | 8 |
| O=C(NCCc1ccc(O)c(O)c1)c1ccc(C(F)(F)F)cc1 | 8 | 16 | 64 | 64 | 64 | 0.03 | 1020 | 16 | 0.06 | Non-Toxic | 8 | 16 | 1020 | 1020 | Non-Toxic | 0.06 | 8 |
| Oc1ccc(CCCCc2cc3cccc4ccc5cccc2c5c43)cc1O | 8 | 16 | 64 | 32 | 64 | 0.06 | 256 | 16 | 0.06 | Non-Toxic | 8 | 16 | 512 | 512 | Non-Toxic | 0.06 | 4 |
| Oc1ccc(CCCCCCCc2ccc(O)c(O)c2)cc1O | 8 | 16 | 64 | 64 | 64 | 0.06 | 512 | 16 | 0.06 | Non-Toxic | 8 | 16 | 512 | 512 | Non-Toxic | 0.06 | 8 |
